Calls of active or inactive are those of the source. No cut-off for these calls is given here. Starred links: 1 amine or outer side, 2 acyl side, 3 side chain; linkers in the order of their positions; H or OH if unused. Non-standard residues stand in square brackets, D forms with d. Residues, ends and D or L forms follow the SMILES beside them. *: point of attachment. X1 = CCCCCCCCCCCCCCCC(=O)NCCCN1C(=O)CC(*)C1=O; X3 = N[C@@H](Cc1ccccc1)CN(CC(=O)[*:2])[*:1]
Assays:
Type in all cases: cell-based
[1] = biological target: T1, Delta-type opioid receptor (Homo sapiens, UniProt P41143); assay: (§1) Bias factor, selectivity for agonist activity at DOP (unknown origin) expressed in SH-SY5Y cell membranes co-expressing beta-arrestin2-RGFP protein assessed as induction of beta-arrestin2 activation to agonist activity at NOP (unknown origin) expressed in SH-SY5Y cell membranes co-expressing Gbeta1-RGFP protein assessed as induction of G protein activation
Outline: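 Concentration–response curves from delta G protein (membrane) and β-arrestin 2 (whole cell) BRET assays fitted to the Black–Leff operational model. Bias factor = Δlog(τ/KA) G protein minus Δlog(τ/KA) β-arrestin 2, with deltorphin A as the unbiased reference. Mean of at least five experiments, with 95% confidence limits.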

[2] = biological target: T1, Delta-type opioid receptor; assay: Agonist activity at DOP (unknown origin) expressed in SH-SY5Y cell membranes co-expressing beta-arrestin2-RGFP protein assessed as induction of beta-arrestin2 activation incubated for 15 mins by BRET assay
Outline: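 Whole SH-SY5Y cells stably co-expressing delta-RLuc and β-arrestin 2-RGFP, plated 24 h earlier (100,000 cells/well), in PBS with MgCl2 0.5 mM and CaCl2 0.9 mM. Coelenterazine 5 μM final added 15 min before reading. BRET ratio read 15 min after agonist at room temperature. Efficacy and CR relative to deltorphin A. Five experiments in duplicate.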

[3] = biological target: T2, Mu-type opioid receptor (Homo sapiens, UniProt P35372); assay: Agonist activity at MOP (unknown origin) expressed in SH-SY5Y cell membranes co-expressing beta-arrestin2-RGFP protein assessed as induction of beta-arrestin2 activation incubated for 15 mins by BRET assay
[4] = biological target: T2, Mu-type opioid receptor; assay: Agonist activity at MOP (unknown origin) expressed in SH-SY5Y cell membranes co-expressing Gbeta1-RGFP protein assessed as induction of G protein activation incubated for 15 mins by BRET assay
[5] = biological target: T1, Delta-type opioid receptor; assay: Agonist activity at DOP (unknown origin) expressed in SH-SY5Y cell membranes co-expressing Gbeta1-RGFP protein assessed as induction of G protein activation incubated for 15 mins by BRET assay
Outline: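 Membranes (3 μg protein) from SH-SY5Y cells stably co-expressing delta-RLuc and Gβ1-RGFP, in DPBS. Ligands in PBS–BSA 0.01%, coelenterazine 5 μM final, room temperature. BRET ratio (RGFP 510 nm/RLuc 460 nm CPS minus vehicle) read 15 min after agonist. Efficacy relative to deltorphin A run on every plate; CR versus deltorphin A EC50. Five experiments in duplicate.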

[6] = biological target: T3, Nociceptin receptor (Homo sapiens, UniProt P41146); assay: Agonist activity at NOP (unknown origin) expressed in HEK293 cell membranes co-expressing Gbeta1-RGFP protein assessed as induction of G protein activation incubated for 15 mins by BRET assay
Outline: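 Membranes (3 μg protein) from HEK293 cells stably co-expressing NOP-RLuc and Gβ1-RGFP, in DPBS. Coelenterazine 5 μM final; ligands in PBS–BSA 0.01%. BRET ratio (RGFP 510 nm / RLuc 460 nm) read 15 min after agonist, room temperature. Values are vehicle-subtracted stimulated BRET ratio. Mean of five experiments in duplicate.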

[7] = biological target: T3, Nociceptin receptor; assay: Agonist activity at NOP (unknown origin) […] assessed as induction of beta-arrestin2 activation incubated for 15 mins by BRET assay
[8] = biological target: T3, Nociceptin receptor; assay: Antagonist activity at NOP (unknown origin) expressed in HEK293 cell membranes co-expressing Gbeta1-RGFP protein assessed as reduction in N/OFQ(1-13)-NH2-induced induction of G protein activation pre-incubated for 15 mins before stimulation with N/OFQ(1-13)-NH2 for 15 mins by BRET assay; conditions: read-out: pA2 (converted)
[9] = biological target: T3, Nociceptin receptor; assay: Antagonist activity at NOP (unknown origin) expressed in HEK293 cell membranes co-expressing beta-arrestin2-RGFP protein assessed as reduction in N/OFQ(1-13)-NH2-induced induction of beta-arrestin2 activation pre-incubated for 15 mins before stimulation with N/OFQ(1-13)-NH2 for 15 mins by BRET assay; conditions: read-out: pA2 (converted)
[10] = biological target: T3, Nociceptin receptor; assay: as §1, with “NOP” for “DOP”, “HEK293” for “SH-SY5Y”
Outline: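 Concentration–response curves in the NOP G protein and β-arrestin 2 BRET assays were fitted to the Black–Leff operational model. Mean of at least five experiments with 95% confidence limits.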

T3 sequence (P41146 whole entry): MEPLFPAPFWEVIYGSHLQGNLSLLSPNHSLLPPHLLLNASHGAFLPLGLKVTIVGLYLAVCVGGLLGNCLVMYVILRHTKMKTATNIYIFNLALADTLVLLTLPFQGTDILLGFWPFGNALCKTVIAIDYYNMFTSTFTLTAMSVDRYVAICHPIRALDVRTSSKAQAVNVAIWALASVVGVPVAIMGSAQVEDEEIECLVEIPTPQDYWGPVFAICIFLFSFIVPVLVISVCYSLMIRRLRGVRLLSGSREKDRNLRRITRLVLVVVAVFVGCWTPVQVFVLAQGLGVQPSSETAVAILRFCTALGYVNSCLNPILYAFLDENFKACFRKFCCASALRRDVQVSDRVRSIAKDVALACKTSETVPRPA
T1 sequence (P41143 whole entry): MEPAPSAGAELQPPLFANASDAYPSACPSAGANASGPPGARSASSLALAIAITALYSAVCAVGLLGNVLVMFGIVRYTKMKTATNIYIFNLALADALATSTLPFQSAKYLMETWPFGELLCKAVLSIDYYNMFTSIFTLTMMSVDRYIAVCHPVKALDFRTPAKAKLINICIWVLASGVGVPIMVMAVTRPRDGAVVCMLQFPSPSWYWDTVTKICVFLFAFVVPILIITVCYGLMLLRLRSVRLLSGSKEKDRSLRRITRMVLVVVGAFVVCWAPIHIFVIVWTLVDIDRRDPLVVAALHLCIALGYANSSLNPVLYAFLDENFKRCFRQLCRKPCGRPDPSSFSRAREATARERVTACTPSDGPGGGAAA
T2 sequence (P35372 whole entry): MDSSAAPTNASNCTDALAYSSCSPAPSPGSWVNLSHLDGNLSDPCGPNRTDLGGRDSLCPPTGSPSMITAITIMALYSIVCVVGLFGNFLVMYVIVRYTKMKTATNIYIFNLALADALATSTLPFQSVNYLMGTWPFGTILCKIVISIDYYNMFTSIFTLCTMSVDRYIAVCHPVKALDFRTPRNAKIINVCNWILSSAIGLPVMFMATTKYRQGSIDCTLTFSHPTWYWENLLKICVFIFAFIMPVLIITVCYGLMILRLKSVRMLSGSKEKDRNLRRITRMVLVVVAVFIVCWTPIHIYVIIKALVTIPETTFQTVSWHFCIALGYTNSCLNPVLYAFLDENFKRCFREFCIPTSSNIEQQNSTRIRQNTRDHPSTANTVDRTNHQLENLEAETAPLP

SMILES | Selectivity ratio [1] | EC50 [2] [nM] | EC50 [3] [nM] | EC50 [4] [nM] | EC50 [5] [nM] | EC50 [6] [nM] | pEC50 ([7]; HEK293) | Kb [8] [nM] | Kb [9] [nM] | EC50 [7] [nM] | Selectivity Index [10]
CCCCCCCCCCCCCCCC(=O)NCCCN1C(=O)CC(SC[C@H](NC(=O)[C@H](CC(=O)O)NC(=O)[C@H](CCSC)NC(=O)[C@H](CC(C)C)NC(=O)[C@H](Cc2c[nH]cn2)NC(=O)[C@H](Cc2ccccc2)NC(=O)[C@@H](CCSC)NC(=O)[C@@H](N)Cc2ccc(O)cc2)C(N)=O)C1=O (some centres undefined) (H-Y[dM]FHLMDC(X1)-NH2) | 1.06 | 22.4 | 38 | 51.3 | 2.04 |  |  |  |  |  | 
CCCCCCCCCCCCCCCC(=O)NCCCN1C(=O)CC(SC[C@H](NC(=O)[C@H](CC(C)C)NC(=O)[C@H](Cc2ccccc2)NC(=O)CNC(=O)CNC(=O)[C@@H](N)Cc2ccc(O)cc2)C(N)=O)C1=O (some centres undefined) (H-YGGFLC(X1)-NH2) | 1.7 | 132 | 229 | 4.07 | 8.13 |  |  |  |  |  | 
CSCC[C@H](NC(=O)[C@H](CC(C)C)NC(=O)[C@H](Cc1c[nH]cn1)NC(=O)[C@H](Cc1ccccc1)NC(=O)[C@@H](CCSC)NC(=O)[C@@H](N)Cc1ccc(O)cc1)C(=O)N[C@@H](CC(=O)O)C(=O)O (H-Y[dM]FHLMD-OH) | 0 | 14.8 |  |  | 26.3 |  |  |  |  |  | 
C[C@H](NC(=O)CNC(=O)[C@@H](NC(=O)[C@H](Cc1ccccc1)NC(=O)CNC(=O)CNC[C@@H](N)Cc1ccccc1)[C@@H](C)O)C(=O)N[C@@H](CCCN=C(N)N)C(=O)N[C@@H](CCCCN)C(=O)N[C@@H](CO)C(=O)N[C@@H](C)C(=O)N[C@@H](CCCN=C(N)N)C(=O)N[C@@H](CCCCN)C(N)=O (H-[X3]GFTGARKSARK-NH2) |  |  |  |  |  | 8.91 | inactive | 5.89 | 14.8 |  | 
CCCCCCCCCCCCCCCC(=O)NCCCN1C(=O)CC(SC[C@H](NC(=O)[C@H](CO)NC(=O)[C@@H]2CCCN2C(=O)[C@H](Cc2ccc(O)cc2)NC(=O)CNC(=O)[C@H](Cc2ccccc2)NC(=O)[C@@H](C)NC(=O)[C@@H](N)Cc2ccc(O)cc2)C(N)=O)C1=O (some centres undefined) |  | 617 | 11 | 1.45 | 58.9 |  |  |  |  |  | 
CCCCCCCCCCCCCCCC(=O)NCCCN1C(=O)CC(SC[C@H](NC(=O)[C@H](CCCCN)NC(=O)[C@H](CCCNC(=N)N)NC(=O)[C@H](C)NC(=O)CNC(=O)[C@@H](NC(=O)[C@H](Cc2ccccc2)NC(=O)CNC(=O)CNC(=O)[C@@H](N)Cc2ccccc2)[C@@H](C)O)C(=O)N[C@@H](C)C(=O)N[C@@H](CCCNC(=N)N)C(=O)N[C@@H](CCCCN)C(N)=O)C1=O (some centres undefined) (H-FGGFTGARKC(X1)ARK-NH2) |  |  |  |  |  | 0.288 |  |  |  | 19.1 | 0.91

Reference: ChEMBL document CHEMBL4665800, “Biased Agonism at Nociceptin/Orphanin FQ Receptors: A Structure Activity Study on N/OFQ(1-13)-NH” (J Med Chem, 2020)
